High-throughput results as filed in PubChem BioAssay.
Compounds with a hit are over-represented: about 9.8% of the library has one in this group of screens.
PMI act satM6P: human PMI activators, high substrate, primary screen, biochemical, fluorescence intensity, near-saturating mannose 6-phosphate; Mannose-6-phosphate isomerase (Homo sapiens), P34949; coupled PMI enzyme assay, resazurin fluorescence, 20 min; hits give high values; 1 = untreated enzyme, 0 = substrate-free blank; activation factor at 20 µM; 0.34% of 190,000 active; AID 1216, 2008;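 active means activation factor of 2 or more at 20 µM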
Target sequence (P34949 whole entry, looked up): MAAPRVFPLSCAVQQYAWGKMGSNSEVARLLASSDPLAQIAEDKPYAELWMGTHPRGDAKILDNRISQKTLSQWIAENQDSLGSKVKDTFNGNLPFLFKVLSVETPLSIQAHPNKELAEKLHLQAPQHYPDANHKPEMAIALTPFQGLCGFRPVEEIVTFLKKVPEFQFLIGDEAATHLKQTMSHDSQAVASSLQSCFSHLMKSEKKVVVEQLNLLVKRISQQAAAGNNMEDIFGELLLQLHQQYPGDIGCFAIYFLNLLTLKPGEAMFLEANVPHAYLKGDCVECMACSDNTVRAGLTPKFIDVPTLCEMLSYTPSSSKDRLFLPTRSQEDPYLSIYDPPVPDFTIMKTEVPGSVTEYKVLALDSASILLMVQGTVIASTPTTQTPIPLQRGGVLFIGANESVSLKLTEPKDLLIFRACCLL
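test system = human PMI in coupled enzyme assay | medium = HEPES-buffered pH 7.4 with magnesium and detergent | also added = 1.0 mM mannose-6-phosphate substrate with 0.22 mM NADP+ | compound = 20 µM single dose | times = 20 min incubation at room temperature | measured by = resorufin fluorescence (Ex 544/Em 590 nm) from resazurin via diaphorase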
L major viab: Leishmania major promastigote growth inhibition, primary screen | Leishmania major promastigotes, resazurin fluorescence viability | inhibition, % at 10 µM | 9% of 200,000 active; in the data active means inhibition above about 50%;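 further: promastigotes grown with compound for 44 hours at 28 °C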
WT yeast gro inh: growth inhibition of WT strain, primary screen, mitochondrial fusion inhibitor project, WT and mutant strains, chemical genetic; mitochondrial fusion phenotypic screen; inhibition, % at 10 µM; 2.1% of 190,000 active; in the data active means inhibition above about 58%; tested in S. cerevisiae
Calpain2 inh: inhibitors of pig calpain II, primary screen, biochemical, fluorogenic peptide substrate, 1536-well. inhibition, % at 16 µM. 0.37% of 220,000 active. AID 1236, 2008. purified calpain II, 30 min;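 active means inhibition above about 50%, limit read from the data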
PMI activator: activators of human PMI, primary screen, biochemical, fluorescence intensity, near-Km mannose 6-phosphate; 0.005% of 190,000 active; purified human PMI, coupled resazurin fluorescence, 20 min; hits give high values; 1 = vehicle control, 0 substrate-free wells; activation factor at 20 µM; AID 1214, 2008;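 active means activation factor of 2 or more at 20 µM, relative to plate controls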
Rad51 HR inh: human RAD51 strand exchange inhibitors, primary screen, biochemical, fluorescence | hRad51 DNA strand exchange, fluorescence dequenching | inhibition, % at 10 µM | 0.085% of 200,000 active | AID 1385, 2008;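 active means inhibition above 40% at the single screening dose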;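 further: 0% = DMSO control wells and 100% = blanks with heterologous ssDNA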
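Material: hRad51 filaments on single-stranded DNA; Reagent: Donor/quencher-labelled 47-bp dsDNA substrate; Compound: 10 µM final, single point; Schedule: 37 °C 15-min filament assembly, 30-min compound preincubation, 15-min exchange; Technique: FRET fluorescence, excitation 485 nm, emission 520 nm; Benchmarks: control wells and blank wells on each plate.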
* hit, by the source's call.

What do the screens show for `O=C(NCc1nnc(SCC(=O)N2CCOCC2)o1)c1ccccc1F`?
PMI act satM6P: 1; L major viab: -7; WT yeast gro inh: -1; Calpain2 inh: -2; PMI activator: 1; Rad51 HR inh: 12

How did CCC1CSC(Nc2ccc(C(=O)/C=C/c3ccc(OC)c(OC)c3)cc2)=N1 (stereo not drawn) do in these assays?
PMI act satM6P: 0.7; L major viab: 96*; WT yeast gro inh: 64*; Calpain2 inh: 4; PMI activator: 0.9

Results for CCOC(=O)C1=NN(c2ccc(C)cc2)CC1C(=O)OC (stereo not drawn) ?
PMI act satM6P: 1; L major viab: -5; WT yeast gro inh: -24; Calpain2 inh: -18; PMI activator: 1; Rad51 HR inh: 9

Results for CCc1nc2ccccc2c(NC(=O)CN2CC(C)CC(C)C2)c1C (stereo not drawn) ?
PMI act satM6P: 1.1; L major viab: 18; WT yeast gro inh: -12; Calpain2 inh: 15; PMI activator: 1.1; Rad51 HR inh: 23

What do the screens show for `COc1ccc(C(c2nnnn2Cc2ccccc2)N2CCN(c3nc4ccccc4s3)CC2)cc1` (stereo not drawn)?
PMI act satM6P: 1; L major viab: 100*; WT yeast gro inh: 8; Calpain2 inh: -22; PMI activator: 1; Rad51 HR inh: 6

Results for COc1cc(CNCCCN2CCOCC2)ccc1OCC(=O)Nc1cccc(C(F)(F)F)c1 ?
PMI act satM6P: 1; L major viab: 100*; WT yeast gro inh: 6; Calpain2 inh: 16; PMI activator: 1; Rad51 HR inh: 7

Results for COc1ccc2c(Cl)c(C(=O)NCCCn3ccnc3)sc2c1 ?
PMI act satM6P: 0.9; L major viab: 100*; WT yeast gro inh: -1; Calpain2 inh: -19; PMI activator: 0.9; Rad51 HR inh: -4

How did Cn1c(NCc2cccc(Br)c2)nc2ccccc21 do in these assays?
PMI act satM6P: 0.8; L major viab: 61*; WT yeast gro inh: 32; Calpain2 inh: -6; PMI activator: 0.8; Rad51 HR inh: 0

What do the screens show for `CCN1CCN(C(=O)CN(c2cccc(Br)c2)S(=O)(=O)c2ccccc2)CC1`?
PMI act satM6P: 1; L major viab: 98*; WT yeast gro inh: -4; Calpain2 inh: 3; PMI activator: 1; Rad51 HR inh: 0

What do the screens show for `O=C(c1ccccc1)N(Cc1ccccc1)c1ccccn1`?
PMI act satM6P: 0.9; L major viab: 3; WT yeast gro inh: -9; Calpain2 inh: 17; PMI activator: 1; Rad51 HR inh: 8

How did OC(CNCCc1ccc(Cl)cc1)COc1ccc2ccccc2c1 (stereo not drawn) do in these assays?
PMI act satM6P: 1; L major viab: 83*; WT yeast gro inh: 97; Calpain2 inh: 33; PMI activator: 1; Rad51 HR inh: 11

How did CCC(=O)Nc1cc(C(=O)OCC(=O)c2ccccc2)ccc1C do in these assays?
PMI act satM6P: 1; L major viab: 6; WT yeast gro inh: -11; Calpain2 inh: 0; PMI activator: 1; Rad51 HR inh: -28

What do the screens show for `CCOc1ccccc1OCC(=O)Nc1ccc(S(=O)(=O)N(C)C)cc1`?
PMI act satM6P: 1; L major viab: -3; WT yeast gro inh: 69*; Calpain2 inh: -12; PMI activator: 1

What do the screens show for `COC(=O)N/N=C/c1cn(Cc2ccc(Cl)cc2Cl)c2ccccc12`?
PMI act satM6P: 1; L major viab: 11; WT yeast gro inh: 0; Calpain2 inh: 6; PMI activator: 0.9; Rad51 HR inh: 7

How did Cn1nccc1-c1cc(Cl)cc(Cl)c1O do in these assays?
Calpain2 inh: 20; Rad51 HR inh: -1

How did CC1CCN(S(=O)(=O)c2ccc(S(=O)(=O)N3CCN4CCCC4C3)cc2)CC1 (stereo not drawn) do in these assays?
PMI act satM6P: 1; PMI activator: 1.1

Results for O=C(CNC(=O)c1ccc(N2C(=O)c3ccccc3C2=O)cc1)OCC(=O)c1cccc2ccccc12 ?
PMI act satM6P: 0.9; L major viab: 62*; WT yeast gro inh: -1; Calpain2 inh: -13; PMI activator: 1; Rad51 HR inh: 0

Results for CCN(CC)C(=O)C(=O)Nc1ccc(OC)c(Cl)c1 ?
PMI act satM6P: 1.1; L major viab: -7; WT yeast gro inh: -18; Calpain2 inh: -10; PMI activator: 1; Rad51 HR inh: 8

How did CCn1ncc([N+](=O)[O-])c1C(=O)n1nc(C)cc1C do in these assays?
PMI act satM6P: 0.9; L major viab: -3; WT yeast gro inh: -4; Calpain2 inh: -8; PMI activator: 0.9; Rad51 HR inh: 16

What do the screens show for `CCOC(=O)C1CCN(CCC(=O)Nc2ccccc2Cl)CC1`?
PMI act satM6P: 1.1; L major viab: 78*; WT yeast gro inh: -7; Calpain2 inh: -8; PMI activator: 1.1; Rad51 HR inh: 0

How did CN(C(=O)COC(=O)c1sc2ccccc2c1Cl)C1CCCCC1 do in these assays?
PMI act satM6P: 1; L major viab: -11; WT yeast gro inh: 54; Calpain2 inh: 24; PMI activator: 1; Rad51 HR inh: 11

How did CC(C)NC(=O)CN1CCC(O)(c2ccccc2)CC1 do in these assays?
PMI act satM6P: 1.1; L major viab: 33; WT yeast gro inh: 8; Calpain2 inh: -35; PMI activator: 1.1

What do the screens show for `O=C(CN(c1ccc2c(c1)OCCO2)S(=O)(=O)c1ccccc1)NCc1ccco1`?
PMI act satM6P: 1; L major viab: 92*; WT yeast gro inh: -22; Calpain2 inh: -18; PMI activator: 1; Rad51 HR inh: -6

What do the screens show for `CN(Cc1ccccc1)CC(O)COc1ccc(CNCc2cccnc2)cc1` (stereo not drawn)?
PMI act satM6P: 0.9; L major viab: 81*; WT yeast gro inh: 2; Calpain2 inh: -4; PMI activator: 0.9; Rad51 HR inh: 15

How did COc1cccc(CN2CCN(Cc3cccc4nonc34)CC2CCO)c1 (stereo not drawn) do in these assays?
PMI act satM6P: 1; L major viab: 3; WT yeast gro inh: -2; Calpain2 inh: -10; PMI activator: 1; Rad51 HR inh: -54

What do the screens show for `Cc1cccc2c1N(CCOc1ccccc1Cl)C(=O)C2=O`?
PMI act satM6P: 0.8; L major viab: 67*; WT yeast gro inh: 13; Calpain2 inh: 18; PMI activator: 0.8; Rad51 HR inh: 7

What do the screens show for `O=C(O)c1ccccc1SC1CC(=O)N(c2ccccc2)C1=O` (stereo not drawn)?
PMI act satM6P: 1.2; L major viab: 51*; WT yeast gro inh: -2; Calpain2 inh: 18; PMI activator: 1.1; Rad51 HR inh: -4

How did OCC(O)C(O)C(O)C(O)c1nc2ccccc2[nH]1 (stereo not drawn) do in these assays?
PMI act satM6P: 0.9; L major viab: 6; WT yeast gro inh: -9; Calpain2 inh: -26; PMI activator: 1.1; Rad51 HR inh: 12
